# The RNAGym collection of RNA variant scans (doi:10.1126/science.aae0568)
# Variants at the floor of the assay were thinned out.
# B1: tRNA (parent)
# chain: GUUCCGUUGGCGUAAUGGUAACGCGUCUCCCUCCUAAGGAGAAGACUGCGGGUUCGAGUCCCGUACGGAACG
# Variants of: B1
# Test: yeast fitness relative to wild type (ratio to wild type); higher = fitter; tRNA-Arg(CCU), competitive growth, 37 C, YPD
# Summary of the method: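 For this measurement, the tRNA-Arg(CCU) gene was varied by chemical synthesis at a 3% per-site mutation rate across 69 sites, and each variant was placed at the native genomic locus in Saccharomyces cerevisiae. The pooled strains went through a 24-hour competition in YPD at 37°C in six parallel replicates, with amplicons from start and end populations read by 100-nucleotide paired-end sequencing. Darwinian fitness relative to wild type followed from the change in each genotype's frequency. Genotypes needed ≥ 100 starting reads, and estimates < 0.5 were set to 0.5.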
row,Variant,yeast fitness
1,C55U C60U,0.584
2,C55G A70G,0.673
3,G56C A57U,0.562
4,A57G C62G C66U,0.596
5,C55G C60A C66A,≤ 0.5
6,C55A C66A,0.541
7,U54C C55G,0.654
8,C55U C61A G68C,≤ 0.5
9,C60A,0.613
10,C60G,0.664
11,C60U,0.779
12,G58A C61U A70G,1.02
13,U54G C61G C62U A65U,≤ 0.5
14,U54C U59A,0.82
15,U54C U59C,0.714
16,C55A G68U A69U,≤ 0.5
17,U59G G67C,0.659
18,C55G C60G C66U,≤ 0.5
19,A57U C61G,0.592
20,A57U C61A,0.528
21,U59C C61G,0.588
22,A57G C66G,0.783
23,A57G C66A,0.652
24,A57G G68C,0.857

row,Variant,yeast fitness
1,A57G G68A,0.944
2,U59C U64C,0.92
3,U59C U64A,0.677
4,G58C U59A G67C,0.556
5,C60U A65U,0.816
6,C60U A65G,0.86
7,C60U A65C,0.764
8,C55G A57U A65C,≤ 0.5
9,U59A C62A,0.657
10,U59A C62G,0.563
11,A57C C61U A70U,≤ 0.5
12,G58A U59C,0.971
13,G56C A57G A69C,≤ 0.5
14,U54G C66U,0.653
15,U54G C66A,0.549
16,U54G C61G A65U,0.596
17,C55U C61A,0.524
18,C55U C61G,≤ 0.5
19,C60G C61U G63A,≤ 0.5
20,A57U C62U,0.617
21,A57C A70C,0.676
22,A57C A70U,0.679
23,G58U G63C,0.586
24,C55U A69U,0.684

row,Variant,yeast fitness
1,C55U A69G,0.802
2,C55U G58A G67A,0.546
3,G58A G63A A65C,0.584
4,A57G G63A,0.879
5,G58A U64C,0.976
6,G58A U64G,1.01
7,G56A C66U,1.1
8,U59A C61G,0.62
9,U59A C61U,0.711
10,G58U A65U,0.979
11,U59C A69C,0.968
12,U54C G67U,0.798
13,C60G A65G,0.755
14,A57U G68A,0.658
15,A57U G68U,0.769
16,A57C G58C U59G C66U,0.606
17,U54C G56C,0.593
18,U54G C62G,0.559
19,A57U U64C,0.783
20,C55U G58C,0.842
21,A57C G63A,0.558
22,G58C G67U,0.832
23,G58A A65C,1.05
24,G58A A65G,0.965

row,Variant,yeast fitness
1,C55U C62A,0.627
2,G56A A65G C66U,0.763
3,C55U U59A,0.891
4,U59C C62A,0.75
5,C60A A65U,0.58
6,C60G C66G,0.576
7,A57C G67U,0.516
8,A57C G67A,0.504
9,C60G G63C,≤ 0.5
10,A57C C66A,0.624
11,A57C C66U,0.652
12,G56C A57G C61G C66U A69G,≤ 0.5
13,A57G C60U A70U,≤ 0.5
14,A57G G58A C60A C66U,0.595
15,U54C C66A,0.595
16,A57C A69U,0.605
17,U54G A65U,≤ 0.5
18,G56U A57G G68U,≤ 0.5
19,U54G A65U G67A,0.545
20,A57C C62A A65C,≤ 0.5
21,G56A A65U G67A,≤ 0.5
22,G56C A69U,0.671
23,U54C C55G A57U C62U,≤ 0.5
24,G56C G68C,0.716

row,Variant,yeast fitness
1,A57U A69U A70C,≤ 0.5
2,G58A C61U,1.03
3,C55A C62G A69C,≤ 0.5
4,C55G U64C,0.679
5,C55G C60U G68C,≤ 0.5
6,U54C A69C,0.965
7,U54C A69U,0.986
8,G58A C62A,0.904
9,G58A C62U,1.07
10,C55U A65C,0.754
11,C55U A65G,0.623
12,U59A A65C A70C,0.551
13,C60G C62U,0.743
14,G58C A69C,1.02
15,C60G A69G,0.597
16,U54C G56A C62A,≤ 0.5
17,C60G C61G,≤ 0.5
18,C60G C61U,0.626
19,A57U U59A A69C,0.654
20,C55A A70C,0.807
21,G56A A65C A69C,≤ 0.5
22,C55U,0.721
23,C55G,0.695
24,C55A,0.656

row,Variant,yeast fitness
1,G56C A70C,0.813
2,C55G G56A C61U,≤ 0.5
3,C55G A57C,0.713
4,C55G A57G,0.638
5,C55A G56C G67C,0.574
6,A57C G58C,0.77
7,A57C G58A,0.696
8,U59A U64A,0.73
9,C55A G68A,0.674
10,C60A G63A,0.584
11,U54C C62U G68C,≤ 0.5
12,C55U C60A A65U,≤ 0.5
13,A57C C61A G67A,0.56
14,G58A G67C A69C,0.542
15,C60G U64C,0.568
16,C60U A69U,0.771
17,G58A A70G,0.949
18,G58A A70C,1.01
19,U59G C60A,0.509
20,C55G C66U A69C,≤ 0.5
21,G56A G67A,0.901
22,G56A G67C,0.812
23,A57U A65C,0.865
24,G58C U59C,0.948

row,Variant,yeast fitness
1,A57G G67A A70U,≤ 0.5
2,U54C C61U,0.868
3,U54C C61G,0.713
4,U54C C61A,0.776
5,G56C U59C,0.607
6,G56C U59G,0.693
7,A57G U59C A70G,0.684
8,C60A C62U,0.624
9,C55A A57U C66U,0.574
10,C60G G63A A65U C66U,≤ 0.5
11,C60A G68U,0.587
12,G56A C62U,0.967
13,A57G G67C,0.932
14,A57G A70U,0.937
15,C55G A57U C62U C66U,≤ 0.5
16,U59C C62U G68U,0.609
17,A57G U64G,0.841
18,A57G U64C,0.979
19,A57G U64A,0.755
20,C55A G58C C66G,0.623
21,G56A G58A,0.907
22,G56A G58C,0.95
23,C55G G68A,0.604
